The source of these data is ChEMBL document CHEMBL1138564, “Microwave-induced synthesis and anti-microbial activities of 7,10,11,12-tetrahydrobenzo[c]acridin-8(9H)-one derivatives” (2009).

The test system of one experiment is Klebsiella aerogenes. In words: Antimicrobial activity against Klebsiella aerogenes NCIM 2239 at 5 ug/disk after 24 hrs by disk diffusion method. Format: functional. The following applies: NCIM 2239, 24 h, read-out: DIZ. In short, it runs like this: (§1)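 Disc diffusion on Mueller–Hinton agar. 100 µl of bacterial suspension at 10⁸ CFU/ml is spread on the plate. Discs carry test compounds at two loadings, dissolved in DMSO; DMSO alone serves as negative control. Ofloxacin disc is the positive reference. Plates are incubated at 37 °C for 24 h, and the inhibition zone diameter is measured.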

The next experiment deals with Aliivibrio fischeri. In words: Antimicrobial activity against Vibrio fischeri NCIM 2154 at 5 ug/disk after 24 hrs by disk diffusion method. Type of experiment: functional. The following applies: NCIM 2154, 24 h, read-out: DIZ. In short, it runs like this:
(§2)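 Reference disc of ofloxacin at 5 µg/disc, used to check the sensitivity of each bacterial strain. 100 µl of inoculum at 10⁸ CFU/ml was spread on Mueller–Hinton agar and incubated at 37 °C for 24 h. The read-out was inhibition zone diameter.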

The test system of the next experiment is Bacillus cereus. In words: Antimicrobial activity against Bacillus cereus NCIM 2155 at 5 ug/disk after 24 hrs by disk diffusion method. Type of experiment: functional. The following applies: NCIM 2155, 24 h, read-out: DIZ. In short, it runs like this:
as §1

In a further experiment the test system is Proteus vulgaris. In words: Antimicrobial activity against Proteus vulgaris NCIM 2027 at 5 ug/disk after 24 hrs by disk diffusion method. The following applies: NCIM 2027, 24 h, read-out: DIZ. Type of experiment: functional. The method in brief:
as §1

For a further experiment, the system named is Bacillus subtilis. In words: Antimicrobial activity against Bacillus subtilis NCIM 2063 at 5 ug/disk after 24 hrs by disk diffusion method. Format: functional. The following applies: NCIM 2063, 24 h, read-out: DIZ. The method in brief:
as §1

A further experiment deals with Salmonella typhimurium. In words: Antimicrobial activity against Salmonella Typhimurium NCIM 2501 at 5 ug/disk after 24 hrs by disk diffusion method. Type of experiment: functional, Salmonella enterica subsp. enterica serovar Typhimurium. The following applies: Salmonella enterica, NCIM 2501, 24 h; read-out: DIZ. In short, it runs like this:
as §2

A further experiment deals with Pseudomonas aeruginosa. In words: Antimicrobial activity against Pseudomonas aeruginosa NCIM 2200 at 5 ug/disk after 24 hrs by disk diffusion method. The following applies: NCIM 2200, 24 h, read-out: DIZ. Type of experiment: functional. The method in brief:
as §2

For another experiment, the system named is Staphylococcus. In words: Antimicrobial activity against Staphylococcus albus NCIM 2178 at 5 ug/disk after 24 hrs by disk diffusion method. Type of experiment: functional. The following applies: NCIM 2178, 24 h, read-out: DIZ. In short, it runs like this: as §2
Another experiment concerns Escherichia coli. In words: Antimicrobial activity against Escherichia coli NCIM 2065 at 5 ug/disk after 24 hrs by disk diffusion method. Type of experiment: functional. The following applies: NCIM 2065, 24 h, read-out: DIZ. In short, it runs like this: as §1
The subject of experiment [1] is Rhodococcus corynebacterioides. In words: Antimicrobial activity against Corynebacterium rubrum NCIM 2252 at 5 ug/disk after 24 hrs by disk diffusion method. The following applies: Rhodococcoides corynebacterioides, NCIM 2252, 24 h; read-out: DIZ. Format: functional. The method in brief:
as §1

The structures appear in SMILES notation.

For `CC1COc2c(N3CCN(C)CC3)c(F)cc3c(=O)c(C(=O)O)cn1c23` (stereo not given) [OFLOXACIN], the zone of inhibition at 5 µg/disc was 24 mm in the experiment with Klebsiella aerogenes; 27 mm in the experiment with Aliivibrio fischeri; 19 mm in the experiment on Bacillus cereus; 19 mm in the experiment on Proteus vulgaris; 24 mm with Bacillus subtilis; 21 mm in the experiment on Salmonella typhimurium. Besides, the zone of inhibition at 5 µg/disc in the experiment with Pseudomonas aeruginosa stood at 22 mm; in the experiment with Staphylococcus it was 21 mm; in the experiment on Escherichia coli, 23 mm; in experiment [1] it was 25 mm.
